Measured values: ChEMBL document CHEMBL3045126, “Antifungal activities of major tea leaf volatile constituents toward Colletorichum camelliae Massea” (2006)
Converted amounts (≈) assume the structure as drawn.

Key:
Format in all cases: functional
Colletotrichum camelliae [1] = experiment: Antifungal activity against Colletotrichum camelliae assessed as inhibition of mycelial growth at 2000 ug/mL measured after 5 days of cultivation; settings: 120 h, read-out: GI
Summary of the method: (§1)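 Volatile constituents emulsified with emulsifier 0203-B (0.01% in medium) and mixed into PDA at 100, 500, 1000, 1500 or 2000 µg/mL in 9 cm plates. A 4 mm mycelial disk cut from a 4-day-old culture was placed centrally. Incubation was 5 days at 25 °C. Colony diameter was the mean of two readings. Inhibition = (C−T)×100/C against untreated and emulsifier controls. Three replicates.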

Colletotrichum camelliae [2] = experiment: Antifungal activity against Colletotrichum camelliae assessed as inhibition of mycelial growth at 500 ug/mL measured after 5 days of cultivation; settings: 120 h, read-out: GI; summary of the method: as §1
Colletotrichum camelliae [3] = experiment: Antifungal activity against Colletotrichum camelliae assessed as inhibition of mycelial growth at 1500 ug/mL measured after 5 days of cultivation; settings: 120 h, read-out: GI; summary of the method: as §1
Colletotrichum camelliae [4] = experiment: Antifungal activity against Colletotrichum camelliae assessed as inhibition of mycelial growth measured after 5 days of cultivation; settings: 120 h; summary of the method: as §1
Colletotrichum camelliae [5] = experiment: Antifungal activity against Colletotrichum camelliae assessed as inhibition of mycelial growth at 1000 ug/mL measured after 5 days of cultivation; settings: 120 h, read-out: GI; summary of the method: as §1
Colletotrichum camelliae [6] = experiment: Antifungal activity against Colletotrichum camelliae assessed as inhibition of mycelial growth at 100 ug/mL measured after 5 days of cultivation; settings: 120 h, read-out: GI; summary of the method: as §1

SMILES | MIC (Colletotrichum camelliae [4]) | inhibition of growth at 2000 µg/mL (Colletotrichum camelliae [1]) | inhibition of growth at 500 µg/mL (Colletotrichum camelliae [2]) | inhibition of growth at 1500 µg/mL (Colletotrichum camelliae [3]) | inhibition of growth at 1000 µg/mL (Colletotrichum camelliae [5]) | inhibition of growth at 100 µg/mL (Colletotrichum camelliae [6])
C=C[C@]1(C)CC[C@@H](C(C)(C)O)O1 [(E)-LINALOOL OXIDE] | > 2380 µg/mL | 57.4% | 40.7% | 48.1% | 44.4% | 37%
CC/C=C\CCO [CIS-3-HEXENOL] | > 2120 µg/mL | 79.6% | 44.4% | 74.1% | 61.1% | 42.6%
C=C[C@]1(C)CC[C@H](C(C)(C)O)O1 [CIS-FURANOID] | > 2380 µg/mL | 57.4% | 40.7% | 48.1% | 44.4% | 37%
CC(C)=CCC/C(C)=C/CO [GERANIOL] | 440 µg/mL (≈ 2.85 mM) | 100% | 100% | 100% | 100% | 58.1%

Continued, in another order:

MIC (Colletotrichum camelliae [4]) | SMILES | inhibition of growth at 2000 µg/mL (Colletotrichum camelliae [1]) | inhibition of growth at 500 µg/mL (Colletotrichum camelliae [2]) | inhibition of growth at 1500 µg/mL (Colletotrichum camelliae [3]) | inhibition of growth at 1000 µg/mL (Colletotrichum camelliae [5]) | inhibition of growth at 100 µg/mL (Colletotrichum camelliae [6])
2600 µg/mL (≈ 24 mM) | OCc1ccccc1 [BENZYL ALCOHOL] | 83.3% | 46.3% | 68.5% | 61.1% | 44.4%
1380 µg/mL (≈ 8.92 mM) | C=CC(C)(O)CCC=C(C)C (stereo not drawn) [LINALOOL] | 100% | 46.3% | 100% | 50% | 37%
1770 µg/mL (≈ 11.6 mM) | COC(=O)c1ccccc1O [METHYL SALICYLATE] | 100% | 50% | 100% | 55.6% | 42.6%
2040 µg/mL (≈ 16.7 mM) | OCCc1ccccc1 [PHENYLETHYL ALCOHOL] | 92.6% | 46.3% | 85.2% | 70.4% | 51.9%
